# Assay results: the EternaBench riboswitch data
# Tested on: MS2 coat protein
# Assay: apparent Kd, MS2 coat protein; higher = weaker binding; RNA-MaP array; FMN 200 µM where present
# In short: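 The titrant was SNAP-549-labelled MS2 coat protein, run from 0.7 or 1.5 nM in doubling steps to 3 µM. It was applied to designs transcribed by stalled E. coli RNA polymerase on Illumina sequencing-chip clusters, without ligand first and then with constant ligand, in 100 mM Tris-HCl pH 7.5, 80 mM KCl, 4 mM MgCl2, BSA, DTT, yeast tRNA and Tween-20. The apparent Kd is the median of filtered per-cluster binding-curve fits, with green signal normalised to red-channel RNA signal and control-cluster median Fmax.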
# [1] = designed as: ON switch for flavin mononucleotide, no ligand
# [2] = ligand present: flavin mononucleotide, designed as: ON switch for flavin mononucleotide
# [3] = designed as: OFF switch for flavin mononucleotide, no ligand
# [4] = ligand present: flavin mononucleotide, designed as: OFF switch for flavin mononucleotide
sequence,measurement,setting,value
GGACGUCACAUCUACAUGAGGAUCACCCAUGUCAAAAGACAUGAGGAUAUGCUACCUAAUUGGUAGCAGAAGGCAUGGACGUCC,apparent Kd,[1],1070 nM
same,apparent Kd,[2],71.5 nM
UCAACUCCCGUCAGGAUAUGUUGCUCUAGGGAGCAGUAGAAGGGACAUGAGGAUCACCCAUGUUAUCCGUGUAU,apparent Kd,[3],17.2 nM
same,apparent Kd,[4],20.6 nM
CGCUACUACCAGAAGGACAUGAGGAUCACCCAUGUAGGAUAUGGGUUACACGUUCCUGUGAAUUGUAACGACGCUACGUAUGCG,apparent Kd,[1],203 nM
same,apparent Kd,[2],13.4 nM
GGGUGGCGUAGAGGAUAUGUGUUACAUGAGGAUCACCCAUGUGCAUAUGAUGUUCGUGUGUGUGUAUAGAAGGCUACGUCGCUA,apparent Kd,[1],14.4 nM
same,apparent Kd,[2],17.7 nM
AGGUGACAUGAGGAUCACCCAUGUAAGGAUAUACGGUUAGUGGAGAGAGGGAAAAGAGGUAGAAGGUACGGAGC,apparent Kd,[3],266 nM
same,apparent Kd,[4],142 nM
CCUUUGAAGAUCCUAGUUUUCGACAUGAGGAUCACCCAUGUGCAGGAUAUCGUGCCAGUGCUGUGCGAGAAGGGCAGUCUCUGC,apparent Kd,[3],63.2 nM
same,apparent Kd,[4],70.9 nM
AUAUUUAUUUAGAAGGACAUGAGGAUCACCCAUGUCGCUGGGCCCGGGAAACCGGGCCCGGCCAUGUAGGAUAUAGAUAGAUAU,apparent Kd,[3],8.53 nM
same,apparent Kd,[4],9.17 nM
GCCUCAUAGUAGAAGGGACUUCGGCUGUUAAGCAUCAUCUCCAUUUCACAUGAGGAUCACCCAUGUCAGGAUAUACUAAGAGGC,apparent Kd,[3],10.3 nM
same,apparent Kd,[4],24.9 nM
GUUUUUUUUAGUUCAUACUAUUUGAUAGAAGGUGAAAUAUAGACAUGAGGAUCACCCAUGUAAUUCAAGGAUAUGUAGUUACUC,apparent Kd,[1],40.6 nM
same,apparent Kd,[2],32.7 nM
GCGUAUUAGGUGUAGCUAGUCAUUCAAGAAGGGUGAAGAACAUGAGGAUCACCCAUGUUGUUUUUACAGGAUAUUGAUAUACGC,apparent Kd,[1],68 nM
same,apparent Kd,[2],8.52 nM
UGAGCAACAGGAUAUAUGUGGCGUCCGUGAGGACGAAGGUUACAUGAGGAUCACCCAUGUAGAAGGGUUGUUCU,apparent Kd,[3],169 nM
same,apparent Kd,[4],366 nM
AUCUCCUCUGUCAGGAUAUAUAAACUGUUGCAGUGGUAGAAGGGACAUGAGGAUCACCCAUGUAAUAUAAAUAA,apparent Kd,[3],25.6 nM
same,apparent Kd,[4],71.5 nM
GAUCCACAUGAGGAUCACCCAUGUGAGGAUAUGUUGUUAGCUUUUUGCCGUAAGCCAUAUAGAAGGCACGGGUG,apparent Kd,[3],20.1 nM
same,apparent Kd,[4],22.3 nM
UUUUUUUUAUGAGGAUAUAUUUUACAUACAAAACAUGAGGAUCACCCAUGUGUUGUCCCAUGUUUAUAGAAGGCAUUUUUUUUU,apparent Kd,[1],418 nM
same,apparent Kd,[2],598 nM
CACAAAUGGCAGAAGGGACGGACGAUAGUGUAGUCAGGAUAUGCAAAUAGGUAUGGACAUGAGGAUCACCCAUGUCCGUCCUUU,apparent Kd,[2],5.27 nM
GGAAAUCAUGUAGGAUAUGCAUGGCGAAGCUACGCAGAAGGACAUGAGGAUCACCCAUGUUAUAGCGUCCGAGUAAGGAUGCAA,apparent Kd,[3],42.1 nM
same,apparent Kd,[4],123 nM
CCGGAAAUAGAGGAUAUCGUAUCGGAUACGAUACGAGAAGGCUAUACAUGAGGAUCACCCAUGUGUCCUACCGG,apparent Kd,[3],16.4 nM
same,apparent Kd,[4],40.5 nM
UAUAUAAUUAAGAGCUGGAAUAAAACAUGAGGAUCACCCAUGUAGGAUAUCAGCACGAUAAGUGCUGAGAAGGACAACCAGCUC,apparent Kd,[3],15.8 nM
same,apparent Kd,[4],16.9 nM
UUAUGGAUUACAGGAUAUGUUAGUUUUAAGUGUAUUGGUUAUUACUUAAUUACAGAAGGGUAUUACAUGAGGAUCACCCAUGUA,apparent Kd,[1],16.4 nM
same,apparent Kd,[2],11.8 nM
AUUUAGUGCGAGAAGGCGUGGUCACAUGAGGAUCACCCAUGUCAGUACACGAGGAUAUCGAUUCGCUAUGUAAACAUAUGCGAC,apparent Kd,[1],66.8 nM
same,apparent Kd,[2],6.62 nM
CCCGACCUGAAGUCGAUACGGAGGAGAAGGCGCCUCCUGGGUCCACAUGAGGAUCACCCAUGUGGCGAGGAUAUCCUCAGUUUU,apparent Kd,[3],11.8 nM
same,apparent Kd,[4],73.7 nM
CUUAUGUGAGGAUAUCAGUAGUAAAAAAAUAAAAUUACUACUGAGAAGGCACAUGAGGAUCACCCAUGUCUUUC,apparent Kd,[3],33 nM
same,apparent Kd,[4],37.8 nM
UGCACUAGAUGAGGAUAUGCACAUGAGGAUCACCCAUGUGUGUGCUGCGGUGGUGAUCUGUAAAUGCAGAAGGCAUUCGGGCGG,apparent Kd,[3],111 nM
same,apparent Kd,[4],63.9 nM
CCCUAAUAUCGAGGAUAUGUCUAGACACAUGAGGAUCACCCAUGUAUGUGUAUAGAAGGCGAUAUUAACAGCAUGUUACAUGGG,apparent Kd,[1],315 nM
same,apparent Kd,[2],101 nM
GUGAGAAUAGGAGGAUAUAUACAACAUGAGGAUCACCCAUGUACCCGUGUAGUAGAAGGUUUGUUUAUAUAUAAUAUUAUAUUU,apparent Kd,[1],20.2 nM
same,apparent Kd,[2],18.7 nM
UGGCUGAGUCGAGGAUAUGAUCUUCAUAUAUAUACAUGAGGAUCACCCAUGUAUAAUUACAUGGAUCAGAAGGCGACUCAGCCA,apparent Kd,[1],31.6 nM
same,apparent Kd,[2],11.5 nM
CCAGCCCGUGCAGGAUAUACAUGAGGAUCACCCAUGUAGGAGAAUCCGCCGGUAGAAGGGUACGGACGGGCGUCUGACGCUUGU,apparent Kd,[3],5.87 nM
same,apparent Kd,[4],6.33 nM
UGGUACAUGGGAGGAUAUCAUGUGAUAACAUGAGGAUCACCCAUGUCGAUGGAGACAUCGGAGAUUGAGAAGGCCCAUGUACCU,apparent Kd,[1],1190 nM
same,apparent Kd,[2],96.5 nM
CCCUCGCGAGGAUAUGCAUCCUCCCUCAUUUCUUUCACUACACAUGAGGAUCACCCAUGUAGAAGGCGCUCUCC,apparent Kd,[3],49.9 nM
same,apparent Kd,[4],38.6 nM
AUCAGCUCGUCAGGAUAUACGUCACUGCGUCAGCAGUGUGGUAAGAUCACAUGAGGAUCACCCAUGUAGAAGGGACGAGCUGGU,apparent Kd,[3],14.4 nM
same,apparent Kd,[4],239 nM
GGUACCAUGUAGAAGGCAGAUCUGAUUCAGAUCUGAGGAUAUACAUGAGGAUCACCCAUGUAAAGGCACCGCACGAGAGUGCAA,apparent Kd,[3],32.4 nM
same,apparent Kd,[4],108 nM
AUGAAAUACUAGCACGGCGCGGCACAGGAUAUGCCUCAACAUGAGGAUCACCCAUGUCACUGUAGGUAGAAGGGUGUUAGCGAA,apparent Kd,[1],18.4 nM
same,apparent Kd,[2],5.52 nM
ACAUGAGGAUCACCCAUGUUCACAUAGGAUAUUGAUUAUAUUGGUUUUAGAAUAGUAAUUAACCUCAAGAAGGAUGCCAGUUCU,apparent Kd,[1],13.3 nM
same,apparent Kd,[2],10 nM
GCAUGCUCCGAGGAUAUCGAAGCUAAUUAUGCACGAGAAGGCGGAACAUGAGGAUCACCCAUGUGAUGCCUAAA,apparent Kd,[4],29.4 nM
GACCUACAUGAGGAUCACCCAUGUGAGGAUAUAUUGUUAUUUUUAAUAUUUUUUAGUGGUAGAAGGCGCGUGAU,apparent Kd,[3],18.4 nM
same,apparent Kd,[4],17.3 nM
GGACGUCACAUUUACAUGAGGAUCACCCAUGUCAAAAGACAUGAGGAUAUGGAUGCGAAACGCAUCCAGAAGGCAUGGACGUCC,apparent Kd,[1],286 nM
same,apparent Kd,[2],27.8 nM
AACGCGUCAGGAUAUGCCAUAAAUUACCUAGUACGACCAUAGCAGAAGGGACAUGAGGAUCACCCAUGUGGGUA,apparent Kd,[3],92 nM
same,apparent Kd,[4],67.6 nM
AAUAUGUUGCAGAAGGUUAUAUUUUUUUCGUACCUCAUGACAUGAGGAUCACCCAUGUAUUUGUUGAAGGAUAUGCAAUAUAUU,apparent Kd,[3],21.5 nM
same,apparent Kd,[4],17.7 nM
CGAGACCUCACAGGAUAUGCUGGACUUUGUCCAGCAGAAGGGUGAAAACAUGAGGAUCACCCAUGUAUGGUCUCCAAAUUUAAG,apparent Kd,[1],195 nM
same,apparent Kd,[2],13.2 nM
AGCUAGUGAGGAUAUACGAACAUGUCAAAAGACGUGAGGGAACAUGAGGAUCACCCAUGUAGAAGGCACUAGCA,apparent Kd,[3],38.8 nM
same,apparent Kd,[4],33 nM
GUAGCUACUAUUAUACAUGAGGAUCACCCAUGUUACAUGUGUAAGGAUAUUGAAGUUAUUAUUAUCAAGAAGGUACUAUGCUAC,apparent Kd,[1],16.2 nM
same,apparent Kd,[2],9.54 nM
UAGGAUCAACGAGGAUAUAAUAGGUUCAAUUUUUUAUAUUGUUUACAUGAGGAUCACCCAUGUUAUUAGAAGGCGUAUGGGAUU,apparent Kd,[1],53.5 nM
same,apparent Kd,[2],36.9 nM
GCAGCAUAAAUUAUACAUGAGGAUCACCCAUGUUACAUGUGUAAGGAUAUUGAGGUUAUUAUUGGCAAGAAGGUACAAUGCUGC,apparent Kd,[1],15.2 nM
same,apparent Kd,[2],8.57 nM
CAUGAGGUAGGAUAUACGAUAAUAUAGGGUAGAUAUAUAACACAUGAGGAUCACCCAUGUAGAAGGACCAGUAG,apparent Kd,[3],31.2 nM
same,apparent Kd,[4],57.2 nM
CAUCAGGUACGAGGAUAUCCGCGAUCUCUUCGAGGAGAAGGCGUACAUGAGGAUCACCCAUGUGGGCGAGGCAGACGAAGUCUG,apparent Kd,[3],96.3 nM
same,apparent Kd,[4],60.9 nM
AUUUAUGGCCAGAAGGACAUGAGGAUCACCCAUGUAGGAUAUGGACGAUUUUGCUUGGCGGUUCGUUUAGGAAGCACCGGUGGU,apparent Kd,[1],23.8 nM
same,apparent Kd,[2],7.18 nM
GGAUCCAACACAGGAUAUGCUGGACUUUGUCCAGCAGAAGGGUGAAGAACAUGAGGAUCACCCAUGUGGAUCCAUAUAUUUAAU,apparent Kd,[1],483 nM
same,apparent Kd,[2],42.4 nM
CCUAAGGACACAGGAUAUAGCGUGGUGGCUAGACUCCAACGGCGAGCGGCGCUAGAAGGGUGACCACAUGAGGAUCACCCAUGU,apparent Kd,[1],553 nM
same,apparent Kd,[2],193 nM
UGUGCGUUGAUCUUCGAUCGGUGUACAUGAGGAUCACCCAUGUAGGAUAUUCAAAGACGCAGAUAGGAGAAGGACAUCGGAUUA,apparent Kd,[3],19.2 nM
same,apparent Kd,[4],17.2 nM
UAGGACGUCGUAGGAUAUGUAGGAUAUUCCUACAUGAGGAUCACCCAUGUUGACAUGGAAGAAGGACAGAAGGACGAUGUCCAU,apparent Kd,[1],224 nM
same,apparent Kd,[2],4.61 nM
UCCUAGCUAGGAUAUACCCAGGGUUUGUUCUCUAACAAAACACAUGAGGAUCACCCAUGUAGAAGGAGCCGGGA,apparent Kd,[3],76.9 nM
same,apparent Kd,[4],70.8 nM
AAAUCAGUAGGAUAUACGAUUUUGUACUAGACAGAGGAACCACAUGAGGAUCACCCAUGUAGAAGGACUAGAUA,apparent Kd,[3],16.4 nM
same,apparent Kd,[4],13.9 nM
GAUAUGUUAGGAUAUCGGAAAACGGCCCACUGGCACGGAAGCGAGAAGGGACAUGAGGAUCACCCAUGUGAAAG,apparent Kd,[3],48.1 nM
same,apparent Kd,[4],31.4 nM
ACAAGAUCAGGAUAUACAUGAGGAUCACCCAUGUUUAUCAAAAAAGGGCUUUCUUAAUGUAGAAGGGAUCUUGU,apparent Kd,[3],84.5 nM
same,apparent Kd,[4],64.1 nM
UCCACUGCUGAGAAGGGAUACGUGUGGUUCGCAUCAGGAUAUCGAUACAGUGCAGCAUGAGGACAUGAGGAUCACCCAUGUAUC,apparent Kd,[1],43 nM
same,apparent Kd,[2],16.5 nM
